Data taken from ChEMBL document CHEMBL3861979, “Polyprenylated Benzoylphloroglucinols with DNA Polymerase Inhibitory Activity from the Fruits of Garcinia schomburgkiana” (J Nat Prod, 2016).

Columns and labels:
DNA polymerase lambda = biological target: T1, DNA polymerase lambda (Homo sapiens, UniProt Q9UGP5); experiment: Inhibition of recombinant human His-tagged DNA polymerase lambda assessed as reduction in [3H]dTTP incorporation using poly(dA)/oligo(dT)18 as template/primer preincubated for 10 mins followed by template/primer addition measured after 60 mins
T1 sequence (Q9UGP5 whole entry): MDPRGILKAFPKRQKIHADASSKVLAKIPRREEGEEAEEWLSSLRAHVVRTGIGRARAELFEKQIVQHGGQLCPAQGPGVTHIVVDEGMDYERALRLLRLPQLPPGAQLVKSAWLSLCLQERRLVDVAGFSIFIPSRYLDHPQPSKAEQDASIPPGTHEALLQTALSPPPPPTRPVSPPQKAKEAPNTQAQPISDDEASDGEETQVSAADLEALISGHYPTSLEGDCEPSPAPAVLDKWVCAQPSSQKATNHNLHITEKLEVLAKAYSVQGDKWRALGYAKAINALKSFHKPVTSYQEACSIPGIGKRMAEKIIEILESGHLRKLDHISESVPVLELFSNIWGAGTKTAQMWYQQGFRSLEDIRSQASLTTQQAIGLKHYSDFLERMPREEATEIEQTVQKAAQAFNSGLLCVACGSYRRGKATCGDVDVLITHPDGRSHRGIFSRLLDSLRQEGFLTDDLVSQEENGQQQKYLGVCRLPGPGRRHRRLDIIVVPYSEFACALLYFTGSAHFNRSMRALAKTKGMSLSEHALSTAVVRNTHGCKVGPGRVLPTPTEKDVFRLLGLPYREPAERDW
Outline: (§1)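 IC50 values are given as mean ± SD from three independent experiments.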

[1] = Inhibition of calf thymus DNA polymerase alpha assessed as reduction in [3H]dTTP incorporation using poly(dA)/oligo(dT)18 as template/primer preincubated for 10 mins followed by template/primer addition measured after 60 mins; parameters: species or system Bos taurus; outline: as §1
[2] = Cytotoxicity against human HeLa cells assessed as reduction in cell viability after 24 hrs by MTT assay; format: functional; conditions: read-out: LD50 (the source's name)
Outline: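 HeLa human cervical cancer cultured cells. Potency is expressed as median lethal dose (LD50). Values are mean ± SD of five independent experiments.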

| SMILES | IC50 (DNA polymerase lambda) | IC50 [1] | CC50 [2] |
| --- | --- | --- | --- |
| C=C(C)C(O)C[C@@H]1C[C@]2(CC=C(C)C)C(=O)[C@@](CC=C(C)C)(C(=O)C(C(=O)c3ccc(O)c(O)c3)=C2O)[C@@]1(C)CCC=C(C)C (some centres undefined) | 8.8 µM | 8.6 µM | 66.5 µM |
| CC(C)=CCC[C@@]1(C)[C@H](CC=C(C)C)C[C@]2(CC=C(C)C)C(=O)[C@@]1(CC=C(C)C)C(=O)C(C(=O)c1cccc(O)c1)=C2O | 5.7 µM | 6.5 µM | 10.2 µM |
| CC(C)=CCC/C(C)=C/C[C@@H]1C[C@]2(CC=C(C)C)C(=O)[C@@](CC=C(C)C)(C(=O)C(C(=O)c3ccc(O)c(O)c3)=C2O)[C@@]1(C)CCC=C(C)C [OBLONGIFOLIN C] | 5.2 µM | 5.7 µM | 7.3 µM |
| C[C@@]1(CO)[C@H](O)CC[C@@]2(C)[C@H]1CC[C@H]1C[C@@H]3C[C@@]12CC[C@]3(O)CO [APHIDICOLIN] | > 200 µM | 19.6 µM | 22 µM |
| CC(C)=CCC/C(C)=C/C[C@@H]1C[C@]2(CC=C(C)C)C(=O)[C@@]3(CC=C(C)C)C(O[C@@H](C(C)(C)O)CC[C@@]13C)C(C(=O)c1ccc(O)c(O)c1)=C2O (some centres undefined) | 6.9 µM | 5.4 µM | 5.9 µM |
| C=C(C)[C@H](O)CC/C(C)=C/C[C@@H]1C[C@]2(CC=C(C)C)C(=O)[C@@](CC=C(C)C)(C(=O)C(C(=O)c3ccc(O)c(O)c3)=C2O)[C@@]1(C)CCC=C(C)C | 5 µM | 6.3 µM | 9.8 µM |
| CC(C)=CCC/C(C)=C/CC1(CC=C(C)C)C(O)=C(C(=O)c2ccc(O)c(O)c2)C(=O)C2=C1OC(C)(C)C=C2 (centres undefined) | 6.2 µM | 7.9 µM | 50.8 µM |
| CC(C)=CC[C@@H]1C[C@]2(CC=C(C)C)C(=O)[C@@]3(CC=C(C)C)C(O[C@@H](C(C)(C)O)CC[C@@]13C)C(C(=O)c1ccc(O)c(O)c1)=C2O (some centres undefined) | 7.4 µM | 5.6 µM | 6.5 µM |
| Cc1cn([C@H]2CC[C@@H](COP(=O)(O)OP(=O)(O)OP(=O)(O)O)O2)c(=O)[nH]c1=O | 28.7 µM | > 200 µM | > 200 µM |
| CC(C)=CCC[C@@]1(C)[C@H](C/C=C(\C)C/C=C/C(C)(C)O)C[C@]2(CC=C(C)C)C(=O)[C@@]1(CC=C(C)C)C(=O)C(C(=O)c1ccc(O)c(O)c1)=C2O | 5.6 µM | 8.8 µM | 73.4 µM |
| CC(C)=CCC[C@@]1(C)[C@H](CC=C(C)C)C[C@]2(CC=C(C)C)C(=O)[C@@]1(CC=C(C)C)C(=O)C(C(=O)c1ccc(O)c(O)c1)=C2O [GUTTIFERONE K] | 5.4 µM | – | – |
| C=C(C)[C@@H](O)CC/C(C)=C/C[C@@H]1C[C@]2(CC=C(C)C)C(=O)[C@@](CC=C(C)C)(C(=O)C(C(=O)c3ccc(O)c(O)c3)=C2O)[C@@]1(C)CCC=C(C)C | 5.8 µM | 6.4 µM | 9.9 µM |
